Inhibition and IC50 data for 27 molecules are collected here from ChEMBL document CHEMBL3232795, “Using 'biased-privileged' scaffolds to identify lysine methyltransferase inhibitors” (Bioorg Med Chem, 2014).

Calls of active or inactive are those of the source. The rule behind the calls is not given here.

For orientation: inhibition means the percentage by which the read-out fell short of the control. In general, IC50 refers to the concentration at which inhibition is half-maximal. Low readings indicate inhibition by little substance, high ones a need for much substance.

In the first assay the target is T1, Histone-lysine N-methyltransferase SETD7 (Homo sapiens) (UniProt Q8WTS6).
T1 sequence (whole entry): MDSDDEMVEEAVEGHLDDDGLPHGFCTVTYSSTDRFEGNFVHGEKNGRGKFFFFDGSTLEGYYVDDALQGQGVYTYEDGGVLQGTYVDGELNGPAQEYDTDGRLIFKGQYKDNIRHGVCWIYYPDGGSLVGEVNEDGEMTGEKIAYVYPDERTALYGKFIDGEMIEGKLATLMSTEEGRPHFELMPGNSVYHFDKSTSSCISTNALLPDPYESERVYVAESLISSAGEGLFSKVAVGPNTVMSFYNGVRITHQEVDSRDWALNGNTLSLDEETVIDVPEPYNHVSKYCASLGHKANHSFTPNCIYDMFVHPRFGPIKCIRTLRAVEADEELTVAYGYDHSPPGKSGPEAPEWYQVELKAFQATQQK
As to the kind of experiment: Inhibition of methyl-transferase activity in GST-tagged recombinant SET7/9 (unknown origin) expressed in Escherichia coli BL21 using H3(1-20)-cys-biotin as substrate at 40 uM preincubated for 5 mins followed by substrate addition by ELISA relative to control. The method in brief: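 GST-fused SET7 (residues 52–366), expressed in bacteria. Enzyme at 2.8 nM with SAM (300 nM) in Tris pH 8.0 buffer (4% DMSO, BSA, EDTA, DTT, Triton X-100) on streptavidin plates, preincubated with compound 5 min at room temperature. Biotinylated H3(1–20)-cys substrate (900 nM) added, 5 min at 30 °C. Stopped with acetate pH 5.0. H3K4me1 detected with antibody, HRP secondary and chemiluminescence; signal given relative to DMSO control.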
For orientation: ELISA stands for enzyme-linked immunosorbent assay.
For `O=C(O)c1cccc(SCc2cccc(-n3ccc4c(Br)cccc43)c2)c1`, the inhibition entry was “Active”.

Regarding `CC(=O)Nc1ccc(-c2cccc3c2ccn3-c2cccc(CNc3cccc(C(=O)O)c3)c2)cc1`, the inhibition result was “Active”.

For the molecule `O=C(O)c1ccc(-c2cccc3c2ccn3-c2cccc(CNc3cccc(C(=O)O)c3)c2)cc1`, the inhibition entry was “inactive”.

As to `O=C(O)c1cccc(SCc2cccc(-n3ccc4c(-c5ccccc5)cccc43)c2)c1`, the inhibition turned out to be 50%.

On to `O=C(O)c1cccc(NCc2cccc(-n3ccc4c(-c5ccccc5)cccc43)c2)c1`, for which the inhibition amounted to 50%.

With `O=C(O)c1cccc(NCc2cccc(-n3ccc4c(-c5ccc(C(F)(F)F)cc5)cccc43)c2)c1`, the inhibition result is “Active”.

Turning to `N[C@@H](CCSCc1cccc(-n2ccc3cc(Br)ccc32)c1)C(=O)O`, the inhibition was 12%.

On to `O=C(O)c1cccc(NCc2cccc(-n3ccc4c(-c5ccc6ccccc6c5)cccc43)c2)c1`, for which the inhibition entry is “Active”.

With `O=C(O)CCCSCc1cccc(-n2ccc3cc(Br)ccc32)c1`, the inhibition result was “Active”.

Turning to `O=C(O)c1cccc(SCc2cccc(-n3ccc4cc(Br)ccc43)c2)c1`, the inhibition result is “Active”.

Regarding `Cc1ccc(-c2cccc3c2ccn3-c2cccc(CNc3cccc(C(=O)O)c3)c2)cc1`, the inhibition entry was “Active”.

In the next assay the target is T1, Histone-lysine N-methyltransferase SETD7 (Homo sapiens). As to the kind of experiment: Inhibition of SET7 (unknown origin)-mediated methylation of histone H3(1-20)cys-biotin at 15 to 50 uM after 5 mins by scintillation proximity assay in presence of [3H]-S-adenosyl-methionine. In short, it runs like this:
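SET7 (25 nM) with biotinylated H3(1–20)-cys peptide (900 nM) and compound (2% DMSO final) in Tris pH 8.5 buffer with BSA, EDTA and DTT, 5 min at 30 °C. Started with SAM (2 µM) carrying trace 3H-SAM (0.2 µM), 8 min at 30 °C. Quenched onto streptavidin SPA beads in acetate pH 5.0 with excess cold SAM, then counted. Background-subtracted CPM expressed as percent of DMSO control. Tested twice.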
In general terms: SPA uses beads or plates that emit light when radiolabelled molecules are held near them.
For `O=C(O)c1cccc(NCc2cccc(-n3ccc4cc(-c5ccc(C(F)(F)F)cc5)cnc43)c2)c1`, the inhibition entry was “Active”.

With `O=[N+]([O-])c1ccccc1S(=O)(=O)Nc1cccc(-n2ccc3c(-c4ccc(C(F)(F)F)cc4)cccc32)c1`, the inhibition result was “Active”.

On to `CS(=O)(=O)c1ccc(S(=O)(=O)Nc2cccc(-n3ccc4c(-c5ccc(C(F)(F)F)cc5)cccc43)c2)cc1`, for which the inhibition result is “Active”.

Take `O=C(O)c1cccc(NCc2cccc(-n3cnc4c(-c5ccc(C(F)(F)F)cc5)cccc43)c2)c1`: the inhibition entry is “Active”.

Turning to `Cc1cc(O)c(C(=O)O)cc1S(=O)(=O)Nc1cccc(-n2ccc3c(-c4ccc(C(F)(F)F)cc4)cccc32)c1`, the inhibition entry was “Active”.

For the molecule `O=[N+]([O-])c1cccc(S(=O)(=O)Nc2cccc(-n3ccc4c(-c5ccc(C(F)(F)F)cc5)cccc43)c2)c1`, the inhibition entry is “Active”.

Take `O=C(O)c1cccc(S(=O)(=O)Nc2cccc(-n3ccc4c(-c5ccc(C(F)(F)F)cc5)cccc43)c2)c1`: the inhibition result is “Active”.

As to `CC(=O)Nc1nc(C)c(S(=O)(=O)Nc2cccc(-n3ccc4c(-c5ccc(C(F)(F)F)cc5)cccc43)c2)s1`, the inhibition entry was “Active”.

For `O=C(O)c1cccc(NCc2cccc(-n3ccc4c(-c5ccc(C(F)(F)F)cc5)ncnc43)c2)c1`, the inhibition result was “Active”.

`O=C(O)c1ccccc1S(=O)(=O)Nc1cccc(-n2ccc3c(-c4ccc(C(F)(F)F)cc4)cccc32)c1`: the inhibition entry is “Active”.

With `O=C(O)c1cccc(NCc2cccc(-n3ccc4cc(-c5ccc(C(F)(F)F)cc5)ccc43)c2)c1`, the inhibition result is “Active”.

For the molecule `O=C(O)c1cccc(NCc2cccc(-n3ccc4c(-c5ccc(C(F)(F)F)cc5)cccc43)c2)c1`, the inhibition entry was “Active”.

For `O=C(O)c1cccc(CNc2cccc(-n3ccc4c(-c5ccc(C(F)(F)F)cc5)ncnc43)c2)c1`, the inhibition result is “Active”.

On to `O=[N+]([O-])c1ccc(S(=O)(=O)Nc2cccc(-n3ccc4c(-c5ccc(C(F)(F)F)cc5)cccc43)c2)cc1`, for which the inhibition entry is “Active”.

For `O=C(O)c1ccc(S(=O)(=O)Nc2cccc(-n3ccc4c(-c5ccc(C(F)(F)F)cc5)cccc43)c2)cc1`, the inhibition entry was “Active”.

For the molecule `O=C(O)c1cccc(NCc2cccc(-n3ncc4cc(-c5ccc(C(F)(F)F)cc5)ccc43)c2)c1`, the inhibition result is “Active”.

Regarding `O=C(O)c1cccc(NCc2ccc(-n3ccc4c(-c5ccc(C(F)(F)F)cc5)ncnc43)s2)c1`, the inhibition result was “Active”.

A further assay addresses T2, Histone-lysine N-methyltransferase EHMT2 (Homo sapiens, UniProt Q96KQ7).
T2 sequence (Q96KQ7 whole entry): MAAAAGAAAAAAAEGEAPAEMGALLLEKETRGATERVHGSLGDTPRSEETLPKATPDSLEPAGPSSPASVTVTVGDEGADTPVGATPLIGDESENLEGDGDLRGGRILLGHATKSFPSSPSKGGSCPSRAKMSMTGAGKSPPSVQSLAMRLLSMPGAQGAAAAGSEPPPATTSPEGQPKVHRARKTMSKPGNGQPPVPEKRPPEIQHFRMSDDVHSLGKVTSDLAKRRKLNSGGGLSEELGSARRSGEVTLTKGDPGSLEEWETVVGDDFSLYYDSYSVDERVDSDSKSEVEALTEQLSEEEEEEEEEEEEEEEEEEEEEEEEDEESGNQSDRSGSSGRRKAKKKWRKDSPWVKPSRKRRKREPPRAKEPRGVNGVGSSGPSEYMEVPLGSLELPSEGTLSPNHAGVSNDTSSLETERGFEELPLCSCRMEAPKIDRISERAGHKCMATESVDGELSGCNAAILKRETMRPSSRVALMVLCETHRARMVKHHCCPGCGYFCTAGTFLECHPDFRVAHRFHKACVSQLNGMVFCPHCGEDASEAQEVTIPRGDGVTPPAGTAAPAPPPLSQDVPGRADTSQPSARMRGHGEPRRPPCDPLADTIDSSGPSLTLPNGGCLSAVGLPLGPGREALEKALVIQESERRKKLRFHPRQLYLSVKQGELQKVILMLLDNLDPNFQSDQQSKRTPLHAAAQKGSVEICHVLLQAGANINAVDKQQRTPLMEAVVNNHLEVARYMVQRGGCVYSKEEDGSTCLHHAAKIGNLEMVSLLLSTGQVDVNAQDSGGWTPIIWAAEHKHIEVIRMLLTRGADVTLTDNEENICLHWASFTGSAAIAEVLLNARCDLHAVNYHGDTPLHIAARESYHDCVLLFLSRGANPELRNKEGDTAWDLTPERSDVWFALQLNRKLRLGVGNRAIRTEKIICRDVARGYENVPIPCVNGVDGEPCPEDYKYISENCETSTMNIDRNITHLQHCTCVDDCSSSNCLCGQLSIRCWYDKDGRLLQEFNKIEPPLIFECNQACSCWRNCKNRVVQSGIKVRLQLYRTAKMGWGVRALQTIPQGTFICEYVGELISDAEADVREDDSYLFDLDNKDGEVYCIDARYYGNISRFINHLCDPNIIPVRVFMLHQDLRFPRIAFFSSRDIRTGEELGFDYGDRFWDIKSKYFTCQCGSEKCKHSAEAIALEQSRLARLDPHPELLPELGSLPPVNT
As to the kind of experiment: Inhibition of C-terminal GST-tagged human G9a-mediated-methylation of histone3 expressed in Escherichia coli BL21(DE3) by scintillation proximity assay.
`O=C(O)c1cccc(NCc2cccc(-n3ccc4c(-c5ccc(C(F)(F)F)cc5)cccc43)c2)c1` showed a half-maximal inhibitory concentration (IC50) of 26.4 µM.
